Test results published in ChEMBL document CHEMBL5252537, “Usnic Acid Benzylidene Analogues as Potent Mechanistic Target of Rapamycin Inhibitors for the Control of Breast Malignancies” (J Nat Prod, 2017).

How the values were obtained:
MCF7 = assay: Antiproliferative activity against human MCF7 cells incubated for 72 hrs by MTT assay; format: functional, cell-based; settings: MCF7, 72 h
Method in brief: (§1)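 Cells seeded at 5 × 10^3/well and allowed to attach overnight, then washed with PBS. Compound diluted from 10 mM DMSO stock into medium (100 ng/mL HGF added for c-Met-expressing cells), in triplicate, 72 h at 37 °C. MTT added for 4 h, formazan dissolved in DMSO, absorbance read at 570 nm. Cell numbers taken from a standard curve; IC50 calculated.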

MDA-MB-231 = assay: Antiproliferative activity against human MDA-MB-231 cells incubated for 72 hrs by MTT assay; format: functional, cell-based; settings: MDA-MB-231, 72 h; method in brief: as §1

SMILES	IC50 (MCF7)	IC50 (MDA-MB-231)
COc1cc(/C=C/C(=O)c2c(O)c(C)c(O)c3c2OC2=CC(O)=C(C(C)=O)C(=O)[C@]23C)cc(OC)c1OC	1.22 µM	1.63 µM
CC(=O)C1=C(O)C=C2Oc3c4c(c(C)c(O)c3[C@]2(C)C1=O)OC(c1ccc(OCc2c(F)cccc2Cl)cc1)CC4=O (some centres not stated)	3.09 µM	4.42 µM
CC(=O)C1=C(O)C=C2Oc3c4c(c(C)c(O)c3[C@]2(C)C1=O)OC(c1ccc(OCc2ccc(F)cc2)cc1)CC4=O (some centres not stated)	4.32 µM	5.58 µM
CC(=O)C1=C(O)C=C2Oc3c(C(=O)CC(O)c4cc(Cl)cc(Cl)c4)c(O)c(C)c(O)c3[C@]2(C)C1=O (some centres not stated)	5.81 µM	4.44 µM
CC(=O)C1=C(O)C=C2Oc3c4c(c(C)c(O)c3[C@]2(C)C1=O)OC(c1ccc(C)cc1)CC4=O (some centres not stated)	4.21 µM	5.99 µM
CC(=O)C1=C(O)C=C2Oc3c4c(c(C)c(O)c3[C@]2(C)C1=O)OC(c1ccc(Cl)cc1Cl)CC4=O (some centres not stated)	3.64 µM	4.01 µM
CC(=O)C1=C(O)C=C2Oc3c(C(=O)CC(O)c4cc(C(F)(F)F)cc(C(F)(F)F)c4)c(O)c(C)c(O)c3[C@]2(C)C1=O (some centres not stated)	5.24 µM	1.56 µM
CC(=O)C1=C(O)C=C2Oc3c4c(c(C)c(O)c3[C@]2(C)C1=O)OC(c1ccc(OCc2ccccc2)cc1)CC4=O (some centres not stated)	6.53 µM	5.71 µM
CCCCOc1ccc(C2CC(=O)c3c(c(C)c(O)c4c3OC3=CC(O)=C(C(C)=O)C(=O)[C@]34C)O2)cc1 (some centres not stated)	2.91 µM	2.23 µM
CC(=O)C1=C(O)C=C2Oc3c4c(c(C)c(O)c3[C@]2(C)C1=O)OC(c1ccc(C(=O)O)cc1)CC4=O (some centres not stated)	12.8 µM	14.4 µM
CC(=O)C1=C(O)C=C2Oc3c4c(c(C)c(O)c3[C@]2(C)C1=O)OC(c1ccccc1)CC4=O (some centres not stated)	7.26 µM	8.04 µM
CC(=O)C1=C(O)C=C2Oc3c4c(c(C)c(O)c3[C@]2(C)C1=O)OC(c1ccc(OC(F)(F)F)cc1)CC4=O (some centres not stated)	1.51 µM	1.79 µM
CC(=O)C1=C(O)C=C2Oc3c4c(c(C)c(O)c3[C@]2(C)C1=O)OC(c1ccc(C(F)(F)F)cc1)CC4=O (some centres not stated)	4.77 µM	3.93 µM
CCOc1ccc(C2CC(=O)c3c(c(C)c(O)c4c3OC3=CC(O)=C(C(C)=O)C(=O)[C@]34C)O2)cc1 (some centres not stated)	3.36 µM	3.68 µM
COc1cccc(C2CC(=O)c3c(c(C)c(O)c4c3OC3=CC(O)=C(C(C)=O)C(=O)[C@]34C)O2)c1 (some centres not stated)	3.73 µM	2.94 µM
CC(=O)C1=C(O)C=C2Oc3c4c(c(C)c(O)c3[C@]2(C)C1=O)OC(c1ccc(F)cc1)CC4=O (some centres not stated)	6.22 µM	6.89 µM
CC(=O)C1=C(O)C=C2Oc3c(C(=O)/C=C/c4cc(C(F)(F)F)cc(C(F)(F)F)c4)c(O)c(C)c(O)c3[C@]2(C)C1=O	0.91 µM	0.72 µM
CC(=O)C1=C(O)C=C2Oc3c4c(c(C)c(O)c3[C@]2(C)C1=O)OC(c1ccc(C(C)(C)C)cc1)CC4=O (some centres not stated)	3.43 µM	3.65 µM
CCOc1ccccc1C1CC(=O)c2c(c(C)c(O)c3c2OC2=CC(O)=C(C(C)=O)C(=O)[C@]23C)O1 (some centres not stated)	5.92 µM	6.13 µM
CC(=O)C1=C(O)C=C2Oc3c4c(c(C)c(O)c3[C@]2(C)C1=O)OC(c1cccc(Cl)c1)CC4=O (some centres not stated)	6.32 µM	6.41 µM
CC(=O)C1=C(O)C=C2Oc3c4c(c(C)c(O)c3[C@]2(C)C1=O)OC(c1c(Cl)cccc1Cl)CC4=O (some centres not stated)	4.92 µM	4.31 µM

Results, then the compound that gave them:

IC50 (MCF7)	IC50 (MDA-MB-231)	SMILES
0.39 µM	0.58 µM	CC(=O)C1=C(O)C=C2Oc3c(C(=O)/C=C/c4ccc(OCCC(C)C)cc4)c(O)c(C)c(O)c3[C@]2(C)C1=O
0.93 µM	1.15 µM	COc1cc(F)c(/C=C/C(=O)c2c(O)c(C)c(O)c3c2OC2=CC(O)=C(C(C)=O)C(=O)[C@]23C)cc1OC
3.63 µM	4.79 µM	CC(=O)C1=C(O)C=C2Oc3c(C(=O)/C=C/c4cccc(F)c4)c(O)c(C)c(O)c3[C@]2(C)C1=O
0.54 µM	0.73 µM	CCSc1ccc(/C=C/C(=O)c2c(O)c(C)c(O)c3c2OC2=CC(O)=C(C(C)=O)C(=O)[C@]23C)cc1
0.53 µM	0.62 µM	CCCCOc1ccc(/C=C/C(=O)c2c(O)c(C)c(O)c3c2OC2=CC(O)=C(C(C)=O)C(=O)[C@]23C)cc1
0.74 µM	0.72 µM	CC(=O)C1=C(O)C=C2Oc3c(C(=O)/C=C/c4ccc(-c5ccccc5)cc4)c(O)c(C)c(O)c3[C@]2(C)C1=O
1.23 µM	1.16 µM	CC(=O)C1=C(O)C=C2Oc3c(C(=O)/C=C/c4cccc(C(F)(F)F)c4)c(O)c(C)c(O)c3[C@]2(C)C1=O
2.1 µM	2.63 µM	CC(=O)C1=C(O)C=C2Oc3c(C(=O)/C=C/c4ccc(Cl)cc4)c(O)c(C)c(O)c3[C@]2(C)C1=O
4.5 µM	5.1 µM	CC(=O)C1=C(O)C=C2Oc3c(C(=O)/C=C/c4ccccc4)c(O)c(C)c(O)c3[C@]2(C)C1=O
0.93 µM	1.36 µM	CC(=O)C1=C(O)C=C2Oc3c(C(=O)/C=C/c4ccc(Cl)cc4Cl)c(O)c(C)c(O)c3[C@]2(C)C1=O
0.84 µM	1.03 µM	CC(=O)C1=C(O)C=C2Oc3c(C(=O)/C=C/c4ccc(C(C)(C)C)cc4)c(O)c(C)c(O)c3[C@]2(C)C1=O
2.7 µM	3.92 µM	CC(=O)C1=C(O)C=C2Oc3c(C(=O)/C=C/c4cccc(Cl)c4)c(O)c(C)c(O)c3[C@]2(C)C1=O
2.98 µM	3.31 µM	CC(=O)C1=C(O)C=C2Oc3c(C(=O)/C=C/c4ccc(F)cc4)c(O)c(C)c(O)c3[C@]2(C)C1=O
1.33 µM	1.65 µM	CC(=O)C1=C(O)C=C2Oc3c(C(=O)/C=C/c4ccc(C)cc4)c(O)c(C)c(O)c3[C@]2(C)C1=O
0.52 µM	0.68 µM	CC(=O)C1=C(O)C=C2Oc3c(C(=O)/C=C/c4ccc(-c5ccc(F)cc5)cc4)c(O)c(C)c(O)c3[C@]2(C)C1=O
1.96 µM	2.38 µM	CC(=O)C1=C(O)C=C2Oc3c(C(=O)/C=C/c4c(F)cccc4F)c(O)c(C)c(O)c3[C@]2(C)C1=O
1.82 µM	2.09 µM	CC(=O)C1=C(O)C=C2Oc3c(C(=O)/C=C/c4cc(F)cc(F)c4)c(O)c(C)c(O)c3[C@]2(C)C1=O
0.97 µM	0.96 µM	COc1ccc(/C=C/C(=O)c2c(O)c(C)c(O)c3c2OC2=CC(O)=C(C(C)=O)C(=O)[C@]23C)cc1
2.44 µM	2.95 µM	CC(=O)C1=C(O)C=C2Oc3c(C(=O)/C=C/c4cc(Cl)cc(Cl)c4)c(O)c(C)c(O)c3[C@]2(C)C1=O
0.73 µM	0.71 µM	CC(=O)C1=C(O)C=C2Oc3c(C(=O)/C=C/c4ccc(C(F)(F)F)cc4)c(O)c(C)c(O)c3[C@]2(C)C1=O
1.53 µM	5.69 µM	CC(=O)C1=C(O)C=C2Oc3c(C(=O)/C=C/c4c(Cl)cccc4Cl)c(O)c(C)c(O)c3[C@]2(C)C1=O
1.13 µM	1.53 µM	CC(=O)C1=C(O)C=C2Oc3c(C(=O)/C=C/c4ccc(Br)cc4)c(O)c(C)c(O)c3[C@]2(C)C1=O
0.75 µM	0.91 µM	CC(=O)C1=C(O)C=C2Oc3c(C(=O)/C=C/c4ccc(OCc5ccc(F)cc5)cc4)c(O)c(C)c(O)c3[C@]2(C)C1=O
9.38 µM	10.6 µM	CC(=O)C1=C(O)C=C2Oc3c(C(=O)/C=C/c4ccc(C(=O)O)cc4)c(O)c(C)c(O)c3[C@]2(C)C1=O
1.14 µM	0.95 µM	CC(=O)C1=C(O)C=C2Oc3c(C(=O)/C=C/c4ccc(OCc5ccccc5)cc4)c(O)c(C)c(O)c3[C@]2(C)C1=O
0.87 µM	0.93 µM	CC(=O)C1=C(O)C=C2Oc3c(C(=O)/C=C/c4ccc(OCc5c(F)cccc5Cl)cc4)c(O)c(C)c(O)c3[C@]2(C)C1=O
3.74 µM	3.54 µM	CC(=O)C1=C(O)C=C2Oc3c(C(=O)/C=C/c4ccccc4F)c(O)c(C)c(O)c3[C@]2(C)C1=O
0.72 µM	0.89 µM	CSc1ccc(/C=C/C(=O)c2c(O)c(C)c(O)c3c2OC2=CC(O)=C(C(C)=O)C(=O)[C@]23C)cc1
2.18 µM	2.03 µM	CCOc1ccccc1/C=C/C(=O)c1c(O)c(C)c(O)c2c1OC1=CC(O)=C(C(C)=O)C(=O)[C@]12C
0.71 µM	0.84 µM	CCOc1ccc(/C=C/C(=O)c2c(O)c(C)c(O)c3c2OC2=CC(O)=C(C(C)=O)C(=O)[C@]23C)cc1
